According to article PMC9293343 (Chemmedchem, 2021):

Columns and labels:
[1] = biological target: T1, Neh1‐ΔLZIP (Homo sapiens, UniProt Q16236); type: binding; conditions: 0.750 mM compound 2, ARE DNA 0.10, 0.20, 0.30 mM, 50 μM protein
T1 sequence (Q16236 445-523): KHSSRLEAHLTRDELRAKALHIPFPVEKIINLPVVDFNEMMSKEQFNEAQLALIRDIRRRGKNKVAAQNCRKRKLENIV

[2] = biological target: T2, Neh1 (residues 445–523, Neh1‐ΔLZIP) domain of NRF2 (Homo sapiens, UniProt Q16236); assay: 1H-15N HSQC small-molecule titration; type: binding
T2 sequence (Q16236 445-523): T1 sequence (Q16236 445-523)
How it was run: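 15N-labelled human NRF2 residues 445–523 were expressed in E. coli BL21(DE3) with TEV-cleaved MBP/His tags and used at 50 μM in 50 mM sodium phosphate pH 6.5, 150 mM NaCl, 1 mM DTT. Test compound (50 mM DMSO-d6 stock) was titrated to final 0.250, 0.750, 1.5 and 2.0 mM, with 1H-15N HSQC at each step. Combined 1HN/15N CSPs were fitted per residue by nonlinear least squares for KD.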

Kd ([2]; KD, from CSP values using equation (1), average over R499, D500, R503): 1.7 ± 0.1 mM | chemical shift change of side chain amide nitrogen Nδ2 of N482, measured value ([2]; at approximately 50–60 % protein fraction bound): 0.64 ppm | CSP, backbone amide of N482 ([2]; upon addition of compound 2): 0.04 ppm
Compound: O=C(O)COc1ccc(-c2ccccc2)cc1Br [Compound 2, 2‐((3‐bromo‐[1,1’‐biphenyl]‐4‐yl)oxy)acetic acid]
replacement of compound by ARE DNA (competition) [1]: final spectrum which is very close to the spectrum of Neh1‐ΔLZIP bound to ARE
